From ChEMBL document CHEMBL3108706, “Design, synthesis, and biological activity of novel dicoumarol glucagon-like peptide 1 conjugates” (J Med Chem, 2013)

What was measured:
[1] = Half life in Sprague-Dawley rat plasma at 1000 ng/mL by LC-MS/MS analysis; format: ADME, cell-free
albumin = albumin (Homo sapiens, UniProt P02768); assay: Binding affinity to human serum albumin at 100 ug/mL after 3 hrs relative to control; format: ADME; details: read-out: PB (converted)
In short: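 Peptide at 100 μg/mL in PBS (50 μL) was incubated with HSA-conjugated Sepharose resin for 3 h at 25 °C, then centrifuged (1000 rpm, 10 min). Unbound peptide in the supernatant was quantified by micro BCA assay. Nonspecific adsorption was corrected with NHS-inactivated, albumin-free resin.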

[2] = target: Glucagon-like peptide 1 receptor (Homo sapiens, UniProt P43220); assay: Activation of human GLP-1 receptor overexpressed in HEK293 cells assessed as cAMP accumulation after 20 mins by HTRF assay; format: functional, cell-based
Glucagon-like peptide 1 receptor, sequence (P43220 whole entry): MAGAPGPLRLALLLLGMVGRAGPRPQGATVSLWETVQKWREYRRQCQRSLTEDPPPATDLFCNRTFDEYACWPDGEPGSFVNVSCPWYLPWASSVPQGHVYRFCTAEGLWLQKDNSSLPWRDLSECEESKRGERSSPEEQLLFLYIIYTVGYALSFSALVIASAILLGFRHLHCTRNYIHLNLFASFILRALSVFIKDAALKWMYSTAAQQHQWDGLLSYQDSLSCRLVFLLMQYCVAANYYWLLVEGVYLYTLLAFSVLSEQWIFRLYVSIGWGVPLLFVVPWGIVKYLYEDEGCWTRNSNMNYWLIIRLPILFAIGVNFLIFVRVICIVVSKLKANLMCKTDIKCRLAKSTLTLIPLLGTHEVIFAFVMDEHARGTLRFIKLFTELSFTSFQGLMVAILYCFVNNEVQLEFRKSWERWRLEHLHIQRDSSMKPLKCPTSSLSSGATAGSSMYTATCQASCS

albumin, sequence (P02768 whole entry): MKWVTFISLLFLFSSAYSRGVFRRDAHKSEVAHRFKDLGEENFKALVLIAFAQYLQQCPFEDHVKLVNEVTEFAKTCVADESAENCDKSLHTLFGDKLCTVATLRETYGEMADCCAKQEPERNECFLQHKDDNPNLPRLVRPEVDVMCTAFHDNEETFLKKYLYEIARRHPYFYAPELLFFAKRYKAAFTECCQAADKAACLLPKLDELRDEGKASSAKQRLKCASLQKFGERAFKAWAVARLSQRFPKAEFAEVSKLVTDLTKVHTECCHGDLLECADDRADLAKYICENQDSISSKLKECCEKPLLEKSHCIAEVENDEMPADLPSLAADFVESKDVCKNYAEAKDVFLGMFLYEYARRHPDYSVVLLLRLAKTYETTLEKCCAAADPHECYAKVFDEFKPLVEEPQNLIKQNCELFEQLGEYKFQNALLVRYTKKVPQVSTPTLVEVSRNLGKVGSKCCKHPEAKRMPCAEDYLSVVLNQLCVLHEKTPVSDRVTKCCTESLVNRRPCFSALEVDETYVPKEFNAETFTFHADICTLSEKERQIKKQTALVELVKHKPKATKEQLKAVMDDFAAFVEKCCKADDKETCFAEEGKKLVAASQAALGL

| SMILES | half-life at 1000 ng/mL [1] | fraction unbound at 3 h, 100 ug/mL (albumin) | EC50 [2] |
| --- | --- | --- | --- |
| CC[C@H](C)[C@H](NC(=O)[C@H](Cc1ccccc1)NC(=O)[C@H](CCC(=O)O)NC(=O)[C@H](CCCCN)NC(=O)[C@H](C)NC(=O)[C@H](C)NC(=O)[C@H](CCC(N)=O)NC(=O)CNC(=O)[C@H](CCC(=O)O)NC(=O)[C@H](CC(C)C)NC(=O)[C@H](Cc1ccc(O)cc1)NC(=O)[C@H](CO)NC(=O)[C@H](CO)NC(=O)[C@@H](NC(=O)[C@H](CC(=O)O)NC(=O)[C@H](CO)NC(=O)[C@@H](NC(=O)[C@H](Cc1ccccc1)NC(=O)[C@@H](NC(=O)CNC(=O)[C@H](CCC(=O)O)NC(=O)CNC(=O)[C@@H](N)Cc1cnc[nH]1)[C@@H](C)O)[C@@H](C)O)C(C)C)C(=O)N[C@@H](C)C(=O)N[C@@H](Cc1c[nH]c2ccccc12)C(=O)N[C@@H](CC(C)C)C(=O)N[C@H](C(=O)N[C@@H](CCCCN)C(=O)NCC(=O)N[C@@H](CCCNC(=N)N)C(N)=O)C(C)C | 0.8 h | 0.937 |  |
| CC[C@H](C)[C@H](NC(=O)[C@H](Cc1ccccc1)NC(=O)[C@H](CCC(=O)O)NC(=O)[C@H](CS)NC(=O)[C@H](C)NC(=O)[C@H](C)NC(=O)[C@H](CCC(N)=O)NC(=O)CNC(=O)[C@H](CCC(=O)O)NC(=O)[C@H](CC(C)C)NC(=O)[C@H](Cc1ccc(O)cc1)NC(=O)[C@H](CO)NC(=O)[C@H](CO)NC(=O)[C@@H](NC(=O)[C@H](CC(=O)O)NC(=O)[C@H](CO)NC(=O)[C@@H](NC(=O)[C@H](Cc1ccccc1)NC(=O)[C@@H](NC(=O)CNC(=O)[C@H](CCC(=O)O)NC(=O)CNC(=O)[C@@H](N)Cc1cnc[nH]1)[C@@H](C)O)[C@@H](C)O)C(C)C)C(=O)N[C@@H](C)C(=O)N[C@@H](Cc1c[nH]c2ccccc12)C(=O)N[C@@H](CC(C)C)C(=O)N[C@H](C(=O)N[C@@H](CCCCN)C(=O)NCC(=O)N[C@@H](CCCNC(=N)N)C(N)=O)C(C)C | 0.7 h | 0.949 | 3.2 pM |
| CC[C@H](C)[C@H](NC(=O)[C@H](Cc1ccccc1)NC(=O)[C@H](CCC(=O)O)NC(=O)[C@H](CCCCN)NC(=O)[C@H](C)NC(=O)[C@H](C)NC(=O)[C@H](CCC(N)=O)NC(=O)CNC(=O)[C@H](CCC(=O)O)NC(=O)[C@H](CC(C)C)NC(=O)[C@H](Cc1ccc(O)cc1)NC(=O)[C@H](CO)NC(=O)[C@H](CS)NC(=O)[C@@H](NC(=O)[C@H](CC(=O)O)NC(=O)[C@H](CO)NC(=O)[C@@H](NC(=O)[C@H](Cc1ccccc1)NC(=O)[C@@H](NC(=O)CNC(=O)[C@H](CCC(=O)O)NC(=O)CNC(=O)[C@@H](N)Cc1cnc[nH]1)[C@@H](C)O)[C@@H](C)O)C(C)C)C(=O)N[C@@H](C)C(=O)N[C@@H](Cc1c[nH]c2ccccc12)C(=O)N[C@@H](CC(C)C)C(=O)N[C@H](C(=O)N[C@@H](CCCCN)C(=O)NCC(=O)N[C@@H](CCCNC(=N)N)C(N)=O)C(C)C | 1.1 h | 0.922 | 6.4 pM |
| CC[C@H](C)[C@H](NC(=O)[C@H](Cc1ccccc1)NC(=O)[C@H](CCC(=O)O)NC(=O)[C@H](CCCCN)NC(=O)[C@H](C)NC(=O)[C@H](C)NC(=O)[C@H](CCC(N)=O)NC(=O)CNC(=O)[C@H](CCC(=O)O)NC(=O)[C@H](CC(C)C)NC(=O)[C@H](Cc1ccc(O)cc1)NC(=O)[C@H](CO)NC(=O)[C@H](CO)NC(=O)[C@@H](NC(=O)[C@H](CC(=O)O)NC(=O)[C@H](CO)NC(=O)[C@@H](NC(=O)[C@H](Cc1ccccc1)NC(=O)[C@@H](NC(=O)CNC(=O)[C@H](CCC(=O)O)NC(=O)CNC(=O)[C@@H](N)Cc1cnc[nH]1)[C@@H](C)O)[C@@H](C)O)C(C)C)C(=O)N[C@@H](C)C(=O)N[C@@H](Cc1c[nH]c2ccccc12)C(=O)N[C@@H](CC(C)C)C(=O)N[C@H](C(=O)N[C@@H](CS)C(=O)NCC(=O)N[C@@H](CCCNC(=N)N)C(N)=O)C(C)C | 0.6 h | 0.939 | 4.9 pM |
| CC[C@H](C)[C@H](NC(=O)[C@H](Cc1ccccc1)NC(=O)[C@H](CCC(=O)O)NC(=O)[C@H](CCCCN)NC(=O)[C@H](C)NC(=O)[C@H](C)NC(=O)[C@H](CCC(N)=O)NC(=O)CNC(=O)[C@H](CCC(=O)O)NC(=O)[C@H](CC(C)C)NC(=O)[C@H](Cc1ccc(O)cc1)NC(=O)[C@H](CO)NC(=O)[C@H](CO)NC(=O)[C@@H](NC(=O)[C@H](CC(=O)O)NC(=O)[C@H](CO)NC(=O)[C@@H](NC(=O)[C@H](Cc1ccccc1)NC(=O)[C@@H](NC(=O)CNC(=O)[C@H](CCC(=O)O)NC(=O)CNC(=O)[C@@H](N)Cc1cnc[nH]1)[C@@H](C)O)[C@@H](C)O)C(C)C)C(=O)N[C@@H](C)C(=O)N[C@@H](Cc1c[nH]c2ccccc12)C(=O)N[C@@H](CC(C)C)C(=O)N[C@H](C(=O)N[C@@H](CCCCN)C(=O)NCC(=O)N[C@@H](CCCNC(=N)N)C(=O)N[C@@H](CSC1CC(=O)N(CCC(=O)Nc2ccc(C(c3c(O)c4ccccc4oc3=O)c3c(O)c4ccccc4oc3=O)cc2)C1=O)C(N)=O)C(C)C (stereo partly specified) | 9.7 h | 0.332 | 3 pM |
| CC[C@H](C)[C@H](NC(=O)[C@H](Cc1ccccc1)NC(=O)[C@H](CCC(=O)O)NC(=O)[C@H](CCCCN)NC(=O)[C@H](C)NC(=O)[C@H](C)NC(=O)[C@H](CCC(N)=O)NC(=O)CNC(=O)[C@H](CCC(=O)O)NC(=O)[C@H](CC(C)C)NC(=O)[C@H](Cc1ccc(O)cc1)NC(=O)[C@H](CO)NC(=O)[C@H](CO)NC(=O)[C@@H](NC(=O)[C@H](CC(=O)O)NC(=O)[C@H](CO)NC(=O)[C@@H](NC(=O)[C@H](Cc1ccccc1)NC(=O)[C@@H](NC(=O)CNC(=O)[C@H](CCC(=O)O)NC(=O)CNC(=O)[C@@H](N)Cc1cnc[nH]1)[C@@H](C)O)[C@@H](C)O)C(C)C)C(=O)N[C@@H](C)C(=O)N[C@@H](Cc1c[nH]c2ccccc12)C(=O)N[C@@H](CC(C)C)C(=O)N[C@H](C(=O)N[C@@H](CSC1CC(=O)N(CCC(=O)Nc2ccc(C(c3c(O)c4ccccc4oc3=O)c3c(O)c4ccccc4oc3=O)cc2)C1=O)C(=O)NCC(=O)N[C@@H](CCCNC(=N)N)C(N)=O)C(C)C (stereo partly specified) | 19.3 h | 0.273 | 6.5 pM |
| CC[C@H](C)[C@H](NC(=O)[C@H](Cc1ccccc1)NC(=O)[C@H](CCC(=O)O)NC(=O)[C@H](CCCCN)NC(=O)[C@H](C)NC(=O)[C@H](C)NC(=O)[C@H](CCC(N)=O)NC(=O)CNC(=O)[C@H](CCC(=O)O)NC(=O)[C@H](CC(C)C)NC(=O)[C@H](Cc1ccc(O)cc1)NC(=O)[C@H](CO)NC(=O)[C@H](CO)NC(=O)[C@@H](NC(=O)[C@H](CC(=O)O)NC(=O)[C@H](CO)NC(=O)[C@@H](NC(=O)[C@H](Cc1ccccc1)NC(=O)[C@@H](NC(=O)CNC(=O)[C@H](CCC(=O)O)NC(=O)CNC(=O)[C@@H](N)Cc1cnc[nH]1)[C@@H](C)O)[C@@H](C)O)C(C)C)C(=O)N[C@@H](C)C(=O)N[C@@H](Cc1c[nH]c2ccccc12)C(=O)N[C@@H](CC(C)C)C(=O)N[C@H](C(=O)N[C@@H](CCCCN)C(=O)NCC(=O)N[C@@H](CCCNC(=N)N)C(=O)N[C@@H](CSC1CC(=O)N(CCCCCC(=O)Nc2ccc(C(c3c(O)c4ccccc4oc3=O)c3c(O)c4ccccc4oc3=O)cc2)C1=O)C(N)=O)C(C)C (stereo partly specified) | 18.6 h | 0.248 | 3.2 pM |
| CC[C@H](C)[C@H](NC(=O)[C@H](Cc1ccccc1)NC(=O)[C@H](CCC(=O)O)NC(=O)[C@H](CCCCN)NC(=O)[C@H](C)NC(=O)[C@H](C)NC(=O)[C@H](CCC(N)=O)NC(=O)CNC(=O)[C@H](CCC(=O)O)NC(=O)[C@H](CC(C)C)NC(=O)[C@H](Cc1ccc(O)cc1)NC(=O)[C@H](CO)NC(=O)[C@H](CO)NC(=O)[C@@H](NC(=O)[C@H](CC(=O)O)NC(=O)[C@H](CO)NC(=O)[C@@H](NC(=O)[C@H](Cc1ccccc1)NC(=O)[C@@H](NC(=O)CNC(=O)[C@H](CCC(=O)O)NC(=O)CNC(=O)[C@@H](N)Cc1cnc[nH]1)[C@@H](C)O)[C@@H](C)O)C(C)C)C(=O)N[C@@H](C)C(=O)N[C@@H](Cc1c[nH]c2ccccc12)C(=O)N[C@@H](CC(C)C)C(=O)N[C@H](C(=O)N[C@@H](CSC1CC(=O)N(CCCCCCCCCCCC(=O)Nc2ccc(C(c3c(O)c4ccccc4oc3=O)c3c(O)c4ccccc4oc3=O)cc2)C1=O)C(=O)NCC(=O)N[C@@H](CCCNC(=N)N)C(N)=O)C(C)C (stereo partly specified) | 38.6 h | 0.168 | 18.1 pM |
| CC[C@H](C)[C@H](NC(=O)[C@H](Cc1ccccc1)NC(=O)[C@H](CCC(=O)O)NC(=O)[C@H](CCCCN)NC(=O)[C@H](C)NC(=O)[C@H](C)NC(=O)[C@H](CCC(N)=O)NC(=O)CNC(=O)[C@H](CCC(=O)O)NC(=O)[C@H](CC(C)C)NC(=O)[C@H](Cc1ccc(O)cc1)NC(=O)[C@H](CO)NC(=O)[C@H](CSC1CC(=O)N(CCC(=O)Nc2ccc(C(c3c(O)c4ccccc4oc3=O)c3c(O)c4ccccc4oc3=O)cc2)C1=O)NC(=O)[C@@H](NC(=O)[C@H](CC(=O)O)NC(=O)[C@H](CO)NC(=O)[C@@H](NC(=O)[C@H](Cc1ccccc1)NC(=O)[C@@H](NC(=O)CNC(=O)[C@H](CCC(=O)O)NC(=O)CNC(=O)[C@@H](N)Cc1cnc[nH]1)[C@@H](C)O)[C@@H](C)O)C(C)C)C(=O)N[C@@H](C)C(=O)N[C@@H](Cc1c[nH]c2ccccc12)C(=O)N[C@@H](CC(C)C)C(=O)N[C@H](C(=O)N[C@@H](CCCCN)C(=O)NCC(=O)N[C@@H](CCCNC(=N)N)C(N)=O)C(C)C (stereo partly specified) | 13.6 h | 0.31 | 26.1 pM |
